Only some compounds are listed: those with a hit (about 3.2% of all), similar ones and a draw of the others.
GASC-1 inh: blocks human GASC-1 demethylase activity. GST-JMJD2C(1-420) H3K9me3 demethylation, DELFIA europium. inhibition, % at 2.35 µM. AID 2099. 330,000 compounds, 0.069% hits;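 active = more than half of a compound's replicate wells show inhibition beyond 50%, single wells judged on their own value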;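 note: signal counts dimethyl H3K9 product captured on neutravidin plate; 0% = median of DMSO wells and 100% = 0.3 times that DMSO median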
NR2E3 ag-1: NR2E3 (human) agonism; Q9Y5X4; GST-NR2E3/biotin-RetCOR TR-FRET, 1536-well; inhibition of corepressor binding, % at 4.78 µM; 320,000 compounds, 0.12% hits;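 active = percent inhibition above the cutoff of mean plus 3 SD of all tested compounds, set per screening campaign, cut at about 20% in these data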;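 note: 0% = DMSO wells and 100% = biotin wells as full block of FRET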
Target sequence (Q9Y5X4 whole entry, looked up): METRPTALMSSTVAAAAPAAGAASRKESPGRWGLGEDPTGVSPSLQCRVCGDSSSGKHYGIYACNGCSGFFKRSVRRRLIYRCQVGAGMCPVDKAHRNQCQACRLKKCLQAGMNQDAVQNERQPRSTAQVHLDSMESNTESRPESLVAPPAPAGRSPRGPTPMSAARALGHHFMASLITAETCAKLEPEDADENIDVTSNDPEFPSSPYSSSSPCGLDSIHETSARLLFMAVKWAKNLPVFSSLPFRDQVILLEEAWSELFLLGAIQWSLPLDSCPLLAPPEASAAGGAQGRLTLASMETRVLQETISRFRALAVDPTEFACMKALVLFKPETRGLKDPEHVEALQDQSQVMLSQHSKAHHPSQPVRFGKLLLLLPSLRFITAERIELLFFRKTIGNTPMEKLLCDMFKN
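Test system – NR2E3–RetCOR corepressor complex · Quantity – NR2E3 fusion 1.35 nM · Buffer or medium – Tris pH 7.5 · Incubation – Compound–protein incubation for 5 h at 4 °C · Technique – TR-FRET, Eu(K)-anti-GST donor, streptavidin-D2 acceptor, ex 340, em 617/671 nm · Evaluation – percent inhibition of 671/617 nm emission ratio versus biotin and DMSO controls · Plate – 1536-well format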
DAX1 inh-1: NR0B1 (DAX1) inhibition | inhibition, % at 6.75 µM | 340,000 compounds, 0.99% hits | AID 504766 | P51843 | HEK293 Gal4-DAX1 luciferase reporter, luminescence;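 active = inhibition above the mean over all tested compounds plus 3 SD, cut at about 4.2% in these data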;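 note: 0% = DAX1-transfected cells with DMSO and 100% = empty-vector control cells with DMSO; inhibition shows as a rise in luminescence from relieved DAX1 repression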
Target sequence (P51843 207-470 limits assumed): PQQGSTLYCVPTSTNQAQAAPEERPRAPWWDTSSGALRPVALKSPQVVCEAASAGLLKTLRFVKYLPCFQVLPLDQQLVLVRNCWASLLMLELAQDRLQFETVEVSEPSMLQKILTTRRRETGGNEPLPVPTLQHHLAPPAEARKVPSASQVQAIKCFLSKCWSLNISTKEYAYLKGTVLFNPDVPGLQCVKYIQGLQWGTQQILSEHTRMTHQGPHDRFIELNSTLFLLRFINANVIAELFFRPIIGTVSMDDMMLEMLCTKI
DAX1 inh-2: DAX1 (NR0B1) inhibition, primary screen; HEK293T StAR-luciferase reporter, SF-1/DAX-1 repression relief; inhibition, % at 6.8 µM; 370,000 compounds, 1.1% hits; AID 652010;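 active = inhibition above the mean over all tested compounds plus 3 SD, cut at about 3.6% in these data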;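 note: 0% = DAX-1 cells with DMSO and 100% = cells lacking DAX-1 with DMSO; higher inhibition means more luminescence from relief of DAX-1 repression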
NR2E3 ag-2: agonists of human NR2E3 nuclear receptor; CHO-S Gal4-NCOR/VP16-NR2E3 two-hybrid, luciferase; inhibition of corepressor binding, % at 3.98 µM; 360,000 compounds, 0.35% hits; AID 602229;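 active = inhibition above the mean of all tested compounds plus 3 SD, cut at about 70% in these data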;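 note: 0% = DMSO with NR2E3 transfected cells and 100% = cells lacking NR2E3 construct; higher means lower luciferase signal from less NR2E3 corepressor binding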
SMARCA2 activ: activators of SMARCA2 function; MG213 cells, MMTV-luciferase reporter, dexamethasone, overnight; activation, % at 9.1 µM; 370,000 compounds, 1% hits; AID 652017; in the data active = activation above about 7.8%;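 note: 0% = vehicle wells and 100% = reference activator wells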
Active calls of the source: *.

`COc1ccc(Cn2cc(CN3CC(N4CCCC4)CS3(=O)=O)nn2)cc1` (stereo not drawn) gave DAX1 inh-2 4.4*, NR2E3 ag-2 -24.9 and SMARCA2 activ 2.4.
`CCCCCCCCN1C(=O)[C@@H](CC(=O)N2CCN(C(=O)OCC)CC2)C[C@@]2(C(=O)OC)C1=C[C@H](C(C)C)O[C@@H]2C1CC1` gave DAX1 inh-2 -0.8 and SMARCA2 activ -2.6.
COc1cccc(NC(=S)NC(=O)Cc2ccccc2)c1 was read as GASC-1 inh -1.6, NR2E3 ag-1 -0.6, DAX1 inh-1 5.6*, DAX1 inh-2 0.0, NR2E3 ag-2 -5.0 and SMARCA2 activ -0.6.
Screening O=C(Nc1ccc(Cl)cc1F)c1ccccc1Br returned GASC-1 inh 0.2, NR2E3 ag-1 -2.6, DAX1 inh-1 1.4, DAX1 inh-2 4.4*, NR2E3 ag-2 -98.8 and SMARCA2 activ 7.5.
CN1CCN(c2ccncc2S(=O)(=O)N2CCCCC2)CC1 was read as GASC-1 inh -14.7, NR2E3 ag-1 2.7, DAX1 inh-1 4.9*, DAX1 inh-2 -0.2, NR2E3 ag-2 -6.9 and SMARCA2 activ -1.1.
Screening COC(=O)[C@H]1C[C@@]2(N3CCCC3)c3ccccc3N[C@H]2N1S(=O)(=O)c1ccc([N+](=O)[O-])cc1 returned DAX1 inh-2 -0.4 and SMARCA2 activ -0.6.
Screening COc1ccc(Cn2ccc3ccc(-c4ccc5ccn(C(=O)c6ccccc6)c5c4)cc32)cc1 returned DAX1 inh-2 -0.2 and SMARCA2 activ 2.1.
CN(C)c1ccc(N/C=C/C(=O)c2ccco2)cc1 was read as GASC-1 inh -7.4, NR2E3 ag-1 2.6, DAX1 inh-1 4.3*, DAX1 inh-2 0.8, NR2E3 ag-2 -114.5 and SMARCA2 activ 2.4.
CS(=O)(=O)c1ccc2nc(NC(=O)c3ccc(S(=O)(=O)NCC4CCCO4)cc3)sc2c1 (stereo not drawn) was read as GASC-1 inh -1.4, NR2E3 ag-1 -2.0, DAX1 inh-1 5.4*, DAX1 inh-2 -2.0, NR2E3 ag-2 -14.4 and SMARCA2 activ -1.4.
For COC(=O)C(C(=O)OC)[C@H]1C=C[C@@H](C(=O)NS(=O)(=O)c2ccc(C)cc2)N(C(C)=O)C1 the results were DAX1 inh-2 -0.1 and SMARCA2 activ -1.7.
For CCOC(=O)Cn1c(=O)cc(C)c2ccccc21 the results were GASC-1 inh 12.0, NR2E3 ag-1 -3.1, DAX1 inh-1 4.5*, DAX1 inh-2 0.7, NR2E3 ag-2 -6.9 and SMARCA2 activ -2.1.
COc1ccc(Cn2cc(CN3CC(N4CCSCC4)CS3(=O)=O)nn2)cc1 (stereo not drawn) was read as DAX1 inh-2 -2.6, NR2E3 ag-2 2.0 and SMARCA2 activ -1.1.
Screening Cc1cnc(C=NNC(N)=S)c2cccc(N)c12 returned DAX1 inh-1 -1.1, DAX1 inh-2 -0.8, NR2E3 ag-2 18.8 and SMARCA2 activ 4.6.
`COc1ccc2nc(NC(=O)c3ccc(F)cc3)sc2c1` gave GASC-1 inh 4.9, NR2E3 ag-1 -0.1, DAX1 inh-1 4.7*, DAX1 inh-2 1.8, NR2E3 ag-2 -155.2 and SMARCA2 activ 1.3.
Screening O=C(Nc1ccccn1)c1ccc(C(=O)Nc2ccccn2)cc1 returned GASC-1 inh -3.5, NR2E3 ag-1 4.2, DAX1 inh-1 0.2 and NR2E3 ag-2 -16.3.
Cc1cc(/C=C2/SC(=S)N(c3cccc(C(F)(F)F)c3)C2=O)c(C)n1-c1cccnc1 was read as GASC-1 inh -22.1, NR2E3 ag-1 -2.4, DAX1 inh-1 -4.5 and NR2E3 ag-2 88.4*.
Screening CCCCOCCCNC(=O)C[C@H]1C[C@@]2(C(=O)OC)C(=C[C@H](C(C)(C)C)O[C@@H]2C)N(Cc2cccc3ccccc23)C1=O returned DAX1 inh-2 -0.5 and SMARCA2 activ -4.0.
Screening CCCC(=O)N1CCCC1(C)C(=O)Nc1ccc(-n2cccc2)cc1 (stereo not drawn) returned DAX1 inh-2 -0.6, NR2E3 ag-2 10.3 and SMARCA2 activ -2.0.
Screening C/C(=N\NC(=S)NCc1ccccc1)c1cccc(Br)c1 returned GASC-1 inh -26.7, NR2E3 ag-1 4.1, DAX1 inh-1 -1.2, DAX1 inh-2 0.7, NR2E3 ag-2 25.1 and SMARCA2 activ -2.1.
CCOC(=O)c1c(-c2ccccc2)nc2cc(C)ccn12 was read as GASC-1 inh 10.3, NR2E3 ag-1 -1.3, DAX1 inh-1 4.6*, DAX1 inh-2 1.3, NR2E3 ag-2 -67.1 and SMARCA2 activ 6.7.
Screening O=C1[C@@H](CCc2ccccc2)[C@@H]2c3cc4ccccc4cc3C=NN2[C@@H]2c3cc4ccccc4cc3C=NN12 returned DAX1 inh-2 -1.2 and SMARCA2 activ -2.4.
Screening CCc1nc(NCc2ccc3c(c2)OCO3)c2oc3ccccc3c2n1 returned GASC-1 inh 38.6, NR2E3 ag-1 -3.3, DAX1 inh-1 3.9, DAX1 inh-2 0.5, NR2E3 ag-2 -18.8 and SMARCA2 activ -3.8.
Screening NC(=O)c1ccccc1OCC(=O)Nc1ccc2c(c1)OCCO2 returned DAX1 inh-1 0.7, DAX1 inh-2 4.5*, NR2E3 ag-2 -46.3 and SMARCA2 activ 0.5.
Screening N#C/C(=C\c1ccc[nH]1)C(=O)Nc1ccccc1Cl returned GASC-1 inh -0.8, NR2E3 ag-1 0.1, DAX1 inh-1 1.9, DAX1 inh-2 2.6, NR2E3 ag-2 -59.0 and SMARCA2 activ 1.2.
`COc1cc(/C=N/NC(=O)c2ccccc2)ccc1O` gave GASC-1 inh 6.6, NR2E3 ag-1 3.0, DAX1 inh-1 5.9*, DAX1 inh-2 1.5, NR2E3 ag-2 -3.5 and SMARCA2 activ 6.9.
COc1cccc(-c2nc3ccccc3s2)c1 was read as GASC-1 inh -5.5, NR2E3 ag-1 2.2, DAX1 inh-1 1.1, DAX1 inh-2 4.4*, NR2E3 ag-2 -137.8 and SMARCA2 activ 5.0.
For CN(Cc1ccccc1)C(=O)OCc1cn(Cc2ccc(C(F)(F)F)cc2)nn1 the results were DAX1 inh-2 -0.5 and SMARCA2 activ -2.9.
For COc1ccc2nc(NC(=O)CSCC(=O)Nc3cc(C)on3)sc2c1 the results were GASC-1 inh 1.8, NR2E3 ag-1 -4.5, DAX1 inh-1 0.4, DAX1 inh-2 4.2*, NR2E3 ag-2 -18.3 and SMARCA2 activ 0.3.
`C[C@H](c1ccccc1)N1C[C@@H](COCc2ccccc2)Oc2cc(N3CC[C@@H](O)C3)ccc2S1(=O)=O` gave DAX1 inh-2 3.9*, NR2E3 ag-2 -36.0 and SMARCA2 activ -6.1.
For COC(=O)Cc1[nH]c(=O)[nH]c1C(=O)OC the results were GASC-1 inh -17.2, NR2E3 ag-1 0.5, DAX1 inh-1 4.6*, DAX1 inh-2 0.0, NR2E3 ag-2 3.9 and SMARCA2 activ 0.1.
Cc1cccc(NC(=S)NNC(=O)c2csc3c2CCCC3)c1 was read as GASC-1 inh -4.8, NR2E3 ag-1 2.3, DAX1 inh-1 0.3, DAX1 inh-2 1.4, NR2E3 ag-2 -49.8 and SMARCA2 activ 4.2.

Compound activity deposited in PubChem by several laboratories.
